Tests used:
[1] = molecular target: T1, Human immunodeficiency virus type 1 reverse transcriptase (Human immunodeficiency virus 1, UniProt Q72547); test: Inhibition of reconstituted HIV1 RNase H using RNA/DNA duplex substrate by fluorescence assay
[2] = molecular target: T1, Human immunodeficiency virus type 1 reverse transcriptase; test: Inhibition of HIV1 recombinant reverse transcriptase associated catalytically active RNase H domain assessed as reduction in DNA 3' end directed cleavage using HTS-2 RNA/DNA duplex substrate by fluorescence assay
[3] = molecular target: T1, Human immunodeficiency virus type 1 reverse transcriptase; test: Inhibition of HIV1 recombinant reverse transcriptase associated catalytically active RNase H domain assessed as reduction in RNA 5' end directed cleavage using HTS-3 RNA/DNA duplex substrate by fluorescence assay
[4] = molecular target: T1, Human immunodeficiency virus type 1 reverse transcriptase; test: Inhibition of HIV1 recombinant reverse transcriptase polymerase activity using [3H]TTP and poly(rA)-oligo(dT)16 substrate incubated for 20 mins by liquid scintillation spectrometry
In short: (§1)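 HIV RT (WT or NNRTI-resistant mutant, 10 nM) added to start reaction with 10 μM [3H]-TTP and 40 nM poly(rA)-oligo(dT)16 in 50 mM Tris-HCl pH 7.4, 60 mM KCl, 5 mM MgCl2; 20 min at 37 °C. Quenched with ice-cold 10% TCA/20 mM sodium pyrophosphate, glass-fiber filtered, washed with TCA and ethanol; incorporation counted by scintillation.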

[5] = Inhibition of Moloney murine leukemia virus reverse transcriptase associated RNase H pre-incubated for 10 mins before HTS-1 RNA/DNA duplex substrate addition by fluorescence assay
In short: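 Preincubated 10 min at room temperature, then started with 100 nM HTS-1 duplex. IC50 at curve midpoint; duplicates, at least two experiments.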

[6] = molecular target: Gag-Pol polyprotein (Moloney murine leukemia virus isolate Shinnick, UniProt P03355); test: Inhibition of Moloney murine leukemia virus reverse transcriptase polymerase activity using Td100/Pd18 DNA-DNA substrate incubated for 30 mins by fluorescence assay
[7] = molecular target: Human immunodeficiency virus type 1 integrase (Human immunodeficiency virus 1, UniProt Q7ZJM1); test: Inhibition of HIV integrase pre-incubated for 10 mins before DNA substrate addition
Chain of Human immunodeficiency virus type 1 integrase (Q7ZJM1 whole entry): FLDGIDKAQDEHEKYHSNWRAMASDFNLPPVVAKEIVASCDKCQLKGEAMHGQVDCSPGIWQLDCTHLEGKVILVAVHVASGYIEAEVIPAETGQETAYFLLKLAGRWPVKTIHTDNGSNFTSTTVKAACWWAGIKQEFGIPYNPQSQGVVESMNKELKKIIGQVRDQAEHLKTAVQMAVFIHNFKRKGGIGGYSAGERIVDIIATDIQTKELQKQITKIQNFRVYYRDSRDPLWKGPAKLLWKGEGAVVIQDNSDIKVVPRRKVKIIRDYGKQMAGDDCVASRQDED
In short: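 Strand transfer assay: 1 μM HIV integrase in 10 mM HEPES pH 7.5, 10% glycerol, 10 mM MnCl2, 1 mM DTT, with compound at 0.13–100 μM final in duplicate, preincubated 10 min at 25 °C. Started with biotin/Cy5-labelled oligo duplex, run 30 min at 37 °C, stopped with EDTA. Mean ± SD from at least three experiments.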

[8] = Selectivity index, ratio of IC50 for HIV integrase to IC50 for HIV1 recombinant reverse transcriptase associated catalytically active RNase H-mediated domain internal cleavage activity
[9] = molecular target: T1, Human immunodeficiency virus type 1 reverse transcriptase; test: Inhibition of HIV1 recombinant reverse transcriptase associated catalytically active RNase H domain assessed as reduction in internal cleavage using HTS-1 RNA/DNA duplex substrate by fluorescence assay
[10] = Inhibition of Escherichia coli RNase H pre-incubated for 10 mins before HTS-1 RNA/DNA duplex substrate addition by fluorescence assay
In short: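 E. coli RNase H at 4 nM with 6 mM MgCl2 and inhibitor at 1, 7 or 30 μM (2% DMSO final) in 50 mM Tris pH 7.8, 50 mM NaCl. Preincubated 10 min at room temperature, then started with 100 nM HTS-1 (fluorescein/Dabcyl RNA/DNA duplex). IC50 taken at curve midpoint; duplicates, at least two independent experiments.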

[11] = tested on: Human immunodeficiency virus; test: Antiviral activity against HIV infected in human HeLa P4/R5 cells pre-incubated for 16 hrs before virus infection and measured 48 hrs post virus infection by fluorescence-based beta-galactosidase detection assay; type: functional, organism-based; settings: Human immunodeficiency virus 1, P4/R5
In short: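 P4R5 indicator cells (expressing CD4, CXCR4, CCR5 and an HIV LTR-driven β-galactosidase reporter) seeded at 5 × 10^3 per well in DMEM/10% FBS with puromycin (0.5 μg/mL). Drug added 16 h before HIV exposure, then 48 h further incubation. Single replication cycle; infection read by fluorescence-based β-galactosidase detection. Highest concentration tested 50 μM; values are averages of two determinations.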

[12] = Toxicity against human HeLa P4/R5 cells; type: cell-based
[13] = Therapeutic index, ratio of CC50 for human HeLa P4/R5 cells to EC50 for HIV infected in human HeLa P4/R5 cells; type: cell-based; settings: read-out: Ratio CC50/EC50
[14] = molecular target: T2, Human immunodeficiency virus type 1 reverse transcriptase (Human immunodeficiency virus 1, UniProt Q72547, Y181C); test: Inhibition of HIV1 reverse transcriptase Y181C mutant associated RNase H domain activity assessed as reduction in internal cleavage using HTS-1 RNA/DNA duplex substrate by fluorescence assay
[15] = molecular target: T2, Human immunodeficiency virus type 1 reverse transcriptase; test: Inhibition of HIV1 reverse transcriptase Y181C mutant polymerase activity using [3H]TTP and poly(rA)-oligo(dT)16 substrate incubated for 20 mins by liquid scintillation spectrometry; in short: as §1
[16] = molecular target: T3, Human immunodeficiency virus type 1 reverse transcriptase (Human immunodeficiency virus 1, UniProt Q72547, K103N/L100I); test: Inhibition of HIV1 reverse transcriptase L100I/K103N mutant associated RNase H domain activity assessed as reduction in internal cleavage using HTS-1 RNA/DNA duplex substrate by fluorescence assay
[17] = molecular target: T3, Human immunodeficiency virus type 1 reverse transcriptase; test: Inhibition of HIV1 reverse transcriptase L100I/K103N mutant polymerase activity using [3H]TTP and poly(rA)-oligo(dT)16 substrate incubated for 20 mins by liquid scintillation spectrometry; in short: as §1
[18] = molecular target: T2, Human immunodeficiency virus type 1 reverse transcriptase; test: Inhibition of HIV1 reverse transcriptase Y181C mutant associated RNase H domain activity assessed as reduction in reduction in DNA 3' end directed cleavage using HTS-2 RNA/DNA duplex substrate by fluorescence assay
[19] = molecular target: T3, Human immunodeficiency virus type 1 reverse transcriptase; test: Inhibition of HIV1 reverse transcriptase L100I/K103N mutant associated RNase H domain activity assessed as reduction in reduction in DNA 3' end directed cleavage using HTS-2 RNA/DNA duplex substrate by fluorescence assay

| SMILES | IC50 [1] [µM] | IC50 [2] [µM] | IC50 [3] [µM] | IC50 [4] [µM] | IC50 [5] [µM] | IC50 [6] [µM] | IC50 [7] [µM] | Ratio IC50 [8] | IC50 [9] [µM] | IC50 [10] [µM] | EC50 [11] [µM] | CC50 ([12]; HeLa P4/R5 cells) [µM] | selectivity ratio [13] | IC50 [14] [µM] | IC50 [15] [µM] | IC50 [16] [µM] | IC50 [17] [µM] | IC50 [18] [µM] | IC50 [19] [µM] | CC50 ([12]; p4/r5) [µM] |
| --- | --- | --- | --- | --- | --- | --- | --- | --- | --- | --- | --- | --- | --- | --- | --- | --- | --- | --- | --- | --- |
| NC(=O)c1ccc(-c2ccc(Cc3ccc4c(c3)CC(=O)N(O)C4=O)cc2)cc1 | 1.5 | – | – | – | – | – | – | – | – | – | – | – | – | – | – | – | – | – | – | – |
| O=C1Cc2cc(Cc3ccccc3)ccc2C(=O)N1O | 1.1 | 1.4 | 1.1 | 1.7 | > 30 | 3.2 | 3.8 | 2.9 | 1.3 | 6.5 | – | – | – | – | – | – | – | – | – | – |
| O=C1Cc2cc(Cc3ccc(Cl)cc3)ccc2C(=O)N1O | – | – | – | – | > 30 | – | 4.4 | – | – | – | – | – | – | – | – | – | – | – | – | – |
| O=C1Cc2cc(Cc3ccc(-c4ccc(F)cc4)cc3)ccc2C(=O)N1O | 2.8 | 4.9 | 5 | – | > 30 | – | > 100 | – | 5.4 | 2.9 | 10 | – | – | – | – | – | – | – | – | – |
| O=C1Cc2cc(Cc3ccc(-c4ccc(F)cc4F)cc3)ccc2C(=O)N1O | 0.7 | 0.9 | 1.4 | 2 | – | – | > 100 | – | 1.5 | – | 13 | > 50 | > 4 | – | – | – | – | – | – | – |
| O=C1Cc2cc(Cc3ccc(-c4ccncc4)cc3)ccc2C(=O)N1O | 0.8 | – | – | – | > 30 | – | – | – | – | 4 | – | – | – | – | – | – | – | – | – | – |
| COc1ccc(-c2ccc(Cc3ccc4c(c3)CC(=O)N(O)C4=O)cc2)cc1 | – | – | – | – | – | – | – | – | – | – | 10 | – | – | – | – | – | – | – | – | – |
| N#Cc1ccc(-c2ccc(Cc3ccc4c(c3)CC(=O)N(O)C4=O)cc2)cc1 | 0.5 | 0.9 | 0.9 | – | > 30 | – | > 100 | – | 0.9 | 3.2 | 13 | > 50 | – | – | – | – | – | – | – | – |
| NS(=O)(=O)c1ccc(-c2ccc(Cc3ccc4c(c3)CC(=O)N(O)C4=O)cc2)cc1 | 0.4 | 0.5 | 0.5 | 0.5 | > 30 | 2.4 | 3.6 | 9 | 0.4 | 2.5 | – | – | – | 0.2 | 0.3 | 0.4 | 0.2 | 0.3 | 0.3 | – |
| O=C1Cc2cc(Cc3ccc(-c4cccs4)cc3)ccc2C(=O)N1O | 0.7 | 2 | 2.7 | 1.5 | – | – | > 100 | – | 2.7 | – | 13 | > 50 | > 4 | – | – | – | – | – | – | – |
| O=C1Cc2cc(Cc3ccc(F)cc3)ccc2C(=O)N1O | 0.5 | 0.8 | 1.2 | 2.3 | – | – | 36 | 28 | 1.3 | – | 13 | > 50 | > 4 | – | – | – | – | – | – | – |
| COc1ccc(-c2ccc(Cc3ccc4c(c3)CC(=O)N(O)C4=O)cc2)cc1F | 0.7 | 1.8 | 1.2 | 1.9 | – | – | > 100 | – | 2.2 | – | 13 | > 50 | > 4 | – | – | – | – | – | – | – |
| O=C1Cc2cc(Cc3ccc(C4CC4)cc3)ccc2C(=O)N1O | 0.9 | 0.8 | 0.9 | – | > 30 | – | 3.8 | – | 0.6 | – | – | – | – | – | – | – | – | – | – | – |
| CS(=O)(=O)c1ccc(-c2ccc(Cc3ccc4c(c3)CC(=O)N(O)C4=O)cc2)cc1 | – | – | – | – | > 30 | – | – | – | – | 7.2 | – | – | – | – | – | – | – | – | – | – |
| O=C1Cc2cc(Cc3ccc(C(F)(F)F)cc3)ccc2C(=O)N1O | 1.2 | 1.1 | 2 | – | > 30 | – | > 100 | – | 1.5 | – | 6.2 | – | – | – | – | – | – | – | – | 50 |
| O=C1Cc2cc(Cc3ccc(-c4ccccc4)cc3)ccc2C(=O)N1O | 0.5 | 0.6 | 0.9 | – | > 30 | – | > 100 | – | 0.8 | 3.4 | 3 | – | – | – | – | – | – | – | – | 50 |
